Compounds with a hit are over-represented: about 12% of the library has one in this group of screens.
L major viab: Leishmania major promastigote growth inhibition; Leishmania major promastigotes, resazurin fluorescence viability; inhibition, % at 10 µM; 200,000 tested, 9% active; in the data active means inhibition above about 50%;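 further: promastigotes grown with compound for 44 hours at 28 °C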
Diaph inh CS: diaphorase inhibition or chemical oxidation counter-screen; diaphorase resazurin-to-resorufin fluorescence, NADH, 16 min; bacterial (C. kluyveri) enzyme, not human; 190,000 tested, 0.69% active; inhibition, % at 20 µM;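 active means primary screen inhibition at 20 µM above a set limit, cut at about 50% in these data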;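 further: plate controls were DMSO with full reaction for no effect and wells lacking NADH for full effect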
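controls = No-NADH positive control and DMSO neutral control | system = Clostridium kluyveri diaphorase enzyme | timing = reaction incubation of 16 min at room temperature | signal = resorufin fluorescence 544/590 nm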
ROMK mod: modulates human ROMK potassium channel activity; P48048; Tet-inducible ROMK, thallium flux fluorescence; actives lie on both sides; B-score at 10 µM; 130,000 tested, 2% active; AID 1918;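 active means signal ratio slope over the read window, or its plate-corrected B-score, at least 3 SD from the plate mean, either direction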;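 further: B-score of the F/F0 ratio slope over 7 to 12 s after thallium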
Target sequence (P48048 whole entry, looked up): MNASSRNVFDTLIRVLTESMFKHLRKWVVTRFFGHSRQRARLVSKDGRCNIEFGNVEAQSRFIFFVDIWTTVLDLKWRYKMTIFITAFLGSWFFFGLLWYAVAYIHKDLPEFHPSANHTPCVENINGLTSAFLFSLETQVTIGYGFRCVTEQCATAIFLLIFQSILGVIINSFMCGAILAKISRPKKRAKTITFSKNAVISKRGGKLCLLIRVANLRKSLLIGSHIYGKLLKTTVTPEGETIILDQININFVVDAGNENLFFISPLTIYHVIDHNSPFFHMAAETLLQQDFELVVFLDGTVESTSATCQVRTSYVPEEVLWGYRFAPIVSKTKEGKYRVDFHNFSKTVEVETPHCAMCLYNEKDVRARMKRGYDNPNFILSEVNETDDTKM
Cl transport mod: modulators of human KCC2 chloride dependent transport | Q9H2X9 | KCC2 cells, thallium flux FluoZin-2 fluorescence | B-score of Tl+ flux slope (higher = more flux/activation; lower = inhibition) at 10 µM | 190,000 tested, 2.2% active;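 active means thallium flux slope and its plate-corrected score both differing from the plate sample mean at a set confidence after two filtering rounds, in either direction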;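 further: slope of fluorescence scaled to starting intensity during 10 to 20 s after thallium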
WT yeast gro inh: growth inhibition of WT yeast, mitochondrial fusion screen | mitochondrial fusion phenotypic screen, WT strain | inhibition, % at 10 µM | 190,000 tested, 2.1% active; in the data active means inhibition above about 58%; tested in S. cerevisiae
Diaph act CS: activates diaphorase or chemically reduces, flagging diaphorase assay artifacts; Diaphorase/resazurin coupled assay, resorufin fluorescence, 16 min; stronger effect = higher value; 1 = vehicle wells, 0 = NADH-free wells; activation factor at 20 µM; 190,000 tested, 0.005% active;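 active means diaphorase activity raised at least twofold by the compound at 20 µM; inactive means activation factor below 2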
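Test system: Clostridium kluyveri diaphorase, purified enzyme. Buffer or medium: 50 mM HEPES pH 7.4 buffer plus MgCl2 and Tween 20. Also added: 0.114 mM NADH and 0.1 mM resazurin, final amounts. Dosing: compound 20 µM once, DMSO 1%. Schedule: 16 min enzyme reaction, ambient temperature. Detection: fluorescence of resorufin, 544 nm excitation, 590 nm emission.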
The depositor's hits bear a star; x = not tested or not shown.

SMILES	L major viab	Diaph inh CS	ROMK mod	Cl transport mod	WT yeast gro inh	Diaph act CS
O=C(CC12CC3CC(CC(C3)C1)C2)NC(=S)NCc1ccco1	93.3*	4.5	-1.06	0.492	73.4*	1
C/C(=N\N1C(=O)c2ccccc2NC1c1ccco1)c1ccccc1O (stereo not drawn)	89.6*	1.5	0.102	-2.67	-4.5	1
Cc1nn(CCC(=O)NNC(=S)Nc2ccc([N+](=O)[O-])cc2)c(C)c1[N+](=O)[O-]	-9.1	85.6*	-0.777	0.578	1.4	0.1
CCOC(=O)C1=C(C)N(CC(C)C)C(=O)/C1=C\c1ccc(OCC(=O)Nc2ccccc2)cc1	81.1*	18.0	0.515	0.479	0.0	0.8
Cc1ccc(NC(=S)N(CCCN2CCN(C)CC2)Cc2cccs2)cc1	1.7	-21.7	-0.134	1.14	-7.5	1.2
CN(C)CCCN(C(=O)c1ccc2c(c1)CCCC2)c1nc2ccc(Cl)cc2s1	78.9*	-0.1	x	-0.281	79.9*	1
Fc1cnc(N2CCOCC2)nc1N1CCc2ccccc21	6.1	5.5	-2.8*	-3.26*	50.1	0.9
Cc1ccc(N2C(=O)C3C4C=CC(CNC(=S)Nc5cccc(Cl)c5)(O4)C3C2=O)cc1 (stereo not drawn)	79.1*	22.0	-0.255	-0.752	6.4	0.8
CN(C)c1nc(NCc2ccccc2)nc(N/N=C/c2cccc(Br)c2)n1	51.6*	-9.4	0.404	-0.0919	45.8	1.1
COc1cc(NC(=O)COC(=O)Cc2ccc(-c3ccccc3)cc2)cc(OC)c1	25.5	14.8	-0.0782	0.025	45.0	0.9
CCOc1ccc(Cl)cc1S(=O)(=O)N1CCN(c2ccc(F)cc2)CC1	2.9	14.5	x	x	38.2	0.9
Cc1ccc([N+](=O)[O-])cc1NC(=O)CCc1ccccc1	-4.3	-1.8	x	x	11.8	1
Cc1cc(C)c(C(N)=O)c(NC(=O)Nc2ccccc2Cl)n1	-0.5	5.6	-0.564	-0.187	0.8	0.9
COc1ccc(NC(=O)/C(C#N)=C/c2ccc3c(c2)n(C)c(=O)n3C)cc1	57.0*	10.3	0.0443	0.0272	-12.6	0.9
COc1ccc(C2Nc3ccccc3C(=O)N2Cc2ccccc2)cc1CSc1ccccn1 (stereo not drawn)	3.6	16.5	x	x	23.3	0.8
COc1ccc(/C=N/NC(=O)c2nc(-c3ccccc3)cc(-c3ccccc3)n2)cc1	46.2	20.5	0.856	0.695	-0.1	0.8
COc1cccc(-c2nnc(SC(C(=O)c3c[nH]c4ccccc34)c3ccccc3)n2C)c1 (stereo not drawn)	98.1*	21.2	x	-0.936	4.3	0.8
O=C(C1=NNCC1c1ccccc1)C1CO1 (stereo not drawn)	-1.9	6.0	-0.736	1.22	0.6	0.9
CC(C)c1ccc2c(c1)C1(NN=C(c3ccccc3)S1)C(=O)N2 (stereo not drawn)	98.8*	-5.3	-1.26	0.00266	15.8	1.1
O=C1/C(=C\Nc2ccc(Cl)cc2)CCN1c1ncccn1	3.3	11.4	x	x	11.2	0.9
O=C1N=c2ccc(Br)cc2=C1c1sc(=S)n(NS(=O)(=O)c2ccccc2)c1O	-5.3	25.3	0.287	-0.826	-1.9	0.7
Cc1ccc(OCC(=O)N2CCCC(CCC(=O)N(C)CCc3ccccn3)C2)cc1 (stereo not drawn)	-2.0	-7.9	-0.461	x	-15.8	1.1
C/C(CCc1ccco1)=N/NC(=O)CCC(=O)Nc1ccc(Br)cc1	48.0	0.0	0.244	0.883	-10.0	1
CCCCC(=O)N(c1ccc(C(=O)O)cc1)c1nc(-c2ccc(Cl)cc2)c(CC)s1	9.7	20.8	0.792	-1.83	19.3	0.8
O=C1CC(c2ccccc2Cl)=NN(c2ncnc3ccccc23)C1=O	83.0*	13.5	1.18	-0.168	-17.1	0.9
SMILES	L major viab	Diaph inh CS	ROMK mod	Cl transport mod	WT yeast gro inh	Diaph act CS
C/C(CCc1ccc2c(c1)OCO2)=N\NC(=S)NC(C)C	18.1	3.1	-0.461	1.93	59.1*	1
OCCC1CN(Cc2ccc3c(c2)CCO3)CCN1Cc1ccc(F)cc1 (stereo not drawn)	75.4*	4.9	-1.02	0.591	2.5	1
CCCCCC(=O)N/N=C(\C)c1ccccn1	93.0*	10.9	x	0.103	0.5	0.9
CC(=O)OCCCNc1cc(Sc2ccc(C)cc2)c2nonc2c1[N+](=O)[O-]	5.5	34.5	x	-0.0597	-0.5	0.7
COCCN(C(=S)Nc1c(C)cc(C)cc1C)C(C)c1cccnc1 (stereo not drawn)	88.8*	0.0	0.7	0.07	-1.5	1
CCOC(=O)NC(c1ccc(C(C)C)cc1)C(Cl)(Cl)Cl (stereo not drawn)	25.5	18.0	-0.927	-0.939	68.7*	0.8
Cc1cccc(-c2ncc(CN3CCCC(CO)(Cc4cccc(Cl)c4)C3)cn2)c1 (stereo not drawn)	8.8	22.4	0.288	-0.0928	62.6*	0.8
CCn1c(=N)n(CC(O)c2ccccc2)c2ccccc21 (stereo not drawn)	11.9	5.2	-1.35	x	-10.2	0.9
COC(=O)Cc1[nH]nc2c1C(c1ccc(O)c(OC)c1)C(C#N)=C(N)O2 (stereo not drawn)	x	x	x	0.0307	x	x
Cc1cc(C)c(NC(=O)c2ccc[n+](Cc3ccc([N+](=O)[O-])cc3)c2)c(C)c1	-0.6	6.6	-1.98	-0.666	-18.1	0.9
Cc1nn(-c2ccccc2)c(Cl)c1/C=N/Nc1nncc(=O)[nH]1	x	x	x	0.234	x	x
CN1CCN(C(=O)c2cnn3c(C(F)(F)F)cc(-c4cccs4)nc23)CC1	1.1	6.9	-0.00306	-0.126	-16.5	0.9
CC(C)NCCOCCSc1ccc(Cl)cc1	90.0*	12.8	x	0.859	15.7	0.9
CN1CCN(C(=O)c2cnn3c(C(F)(F)F)cc(-c4ccc5c(c4)OCO5)nc23)CC1	84.2*	6.1	-0.326	-0.496	98.5*	0.9
c1ccc(-c2csc(N3CCN(c4ccccn4)CC3)n2)cc1	-3.2	6.8	x	-1.91	62.8*	0.9
O=P(Cc1cc(Br)cc(Br)c1OCCO)(c1ccccc1)c1ccccc1	x	x	x	-1.18	x	x
Cc1c(-c2ccncc2)oc2ccc(Br)cc2c1=O	6.3	12.8	0.27	-1.2	-5.2	0.9
COc1ccc(N/N=C(/C(N)=O)C2=NC(C)(C)Cc3ccccc32)cc1	35.3	28.1	-1.87	-1.4	8.0	0.7
CSc1cccc(NC(=S)N(CCCN2CCC(C)CC2)Cc2cccs2)c1	60.8*	15.8	-2.81	-0.76	13.9	0.8
CC1(C)Cc2c(c(N3CCOCC3)nc3sc4c(NN)ncnc4c23)CS1	97.1*	3.6	x	x	11.5	1
CCN1CCCC1CNC(=O)c1ccc(Sc2ccc(F)cc2)c([N+](=O)[O-])c1 (stereo not drawn)	100.3*	13.4	-2.74	-1.05	25.7	0.9
Cc1cc(Cl)ccc1OCc1nnc2n1CCCCC2	2.0	12.4	0.307	-1.07	10.8	0.9

Screening data as filed in PubChem BioAssay.
